Screens (PubChem)
CHO parental Ca: ATP-evoked calcium signal inhibitors, parental CHO, primary screen, counter-screen for OX1R antagonist project, cell-based, fluorescence, Fluo-8 calcium dye; parental CHO-K1, ATP-induced calcium, Fluo-8 fluorescence; inhibition, % at 5.6 µM; 330,000 tested, 0.63% active;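 active = inhibition above that plate's mean sample inhibition plus 3 SD, cut at about 26% in these data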;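 also: 0% = ATP-challenged DMSO wells and 100% = DMSO wells without ATP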
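test system = CHO parental line | reagent = ATP stimulus | measured by = intracellular calcium via Fluo-8 no-wash fluorescent dye | control set = ATP and no-ATP DMSO wells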
OX1R antag-1: antagonists of human orexin 1 receptor (OX1R). OX1R-expressing cells, FRET antagonist read-out. inhibition, % at 6.6 µM. 330,000 tested, 1.8% active; in the data active = inhibition mostly above about 38%, no sharp cut-off; inactive = mostly below about 40%;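 also: 0% = agonist challenge alone and 100% = reference antagonist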
GalR3 antagonist: GalR3 antagonists in HEK293 cells, primary screen, cell-based, fluorescence readout; inhibition, % at 3 µM; 360,000 tested, 0.44% active; HEK293 GalR3-CNG cAMP membrane potential fluorescence; galR3 body fused to GalR1 C-terminus; AID 651719, 2012; Galanin receptor type 3 (Homo sapiens), O60755;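 active = inhibition above the screen-wide average plus 3 SD, cut at about 13% in these data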;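 also: forskolin and galanin both at EC90 stimulate the cells; cAMP rise reported by CNG channel membrane potential dye signal; 0% = forskolin plus galanin with DMSO and 100% = forskolin alone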
Target sequence (O60755 1-299 limits assumed): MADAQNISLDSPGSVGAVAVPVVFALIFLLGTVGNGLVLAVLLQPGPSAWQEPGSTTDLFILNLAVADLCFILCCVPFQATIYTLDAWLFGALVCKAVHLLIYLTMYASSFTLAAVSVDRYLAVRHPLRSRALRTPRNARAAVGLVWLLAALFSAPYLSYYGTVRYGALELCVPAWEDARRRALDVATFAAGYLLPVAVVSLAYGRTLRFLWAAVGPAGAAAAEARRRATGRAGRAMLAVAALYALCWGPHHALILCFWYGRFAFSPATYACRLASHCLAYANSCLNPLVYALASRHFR
OX1R antag-2: OX1R (HCRTR1) antagonists, primary screen, fluorescence, CHO/OX1R cells, Fluo-8 calcium, orexin A | Orexin/Hypocretin receptor type 1 (Homo sapiens), O43613 | Fluo-8 calcium fluorescence | inhibition, % at 5 µM | 330,000 tested, 0.43% active;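 active = inhibition above its plate's threshold, mean inhibition of all tested compounds on the plate plus 3 SD, cut at about 37% in these data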;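 also: 0% = orexin A challenge wells and 100% = SB-334867-A antagonist wells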
GPR7 antagonist: GPR7 receptor antagonists, primary screen, cell-based, fluorescence, single concentration; GPR7-expressing cells, fluorescence antagonist assay; AID 1861, 2009; 290,000 tested, 1.1% active; inhibition, % at 4.4 µM; Neuropeptides B/W receptor type 1 (Homo sapiens), P48145; in the data active = inhibition above about 16%, passing the limit was not always enough;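 also: cells stimulated with the agonist NPW; 0% = agonist with vehicle and 100% = vehicle without agonist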
Target sequence (P48145 whole entry, looked up): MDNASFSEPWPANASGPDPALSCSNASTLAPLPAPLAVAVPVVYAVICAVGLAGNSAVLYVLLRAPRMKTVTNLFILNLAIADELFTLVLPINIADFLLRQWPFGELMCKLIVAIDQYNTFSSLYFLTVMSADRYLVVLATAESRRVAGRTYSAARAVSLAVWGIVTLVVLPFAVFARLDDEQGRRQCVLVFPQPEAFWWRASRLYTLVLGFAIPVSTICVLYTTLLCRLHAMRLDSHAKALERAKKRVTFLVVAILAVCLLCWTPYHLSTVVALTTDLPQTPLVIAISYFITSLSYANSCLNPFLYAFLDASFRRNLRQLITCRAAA
GalR3 conf: GalR3 antagonist hit confirmation, cell-based, fluorescence, triplicate; shares compounds with GalR3 antagonist; HEK293 GalR3 CNG cAMP biosensor, membrane potential fluorescence; galR3 fused to GalR1 carboxy tail; challenged with forskolin and galanin at EC90; inhibition, % at 3 µM; 1,600 tested, 59% active;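 active = inhibition above the primary screen's cutoff, the mean inhibition of all screened compounds plus 3 SD, cut at about 13% in these data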;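 also: 0% = forskolin plus galanin and 100% = forskolin alone with DMSO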
HEK-CNG parental: nonspecific cAMP agonists in parental HEK-CNG cells, counter-screen for GalR3 antagonist project, cell-based, fluorescence, high throughput; 1,600 tested, 10% active; activation, % at 3 µM; shares compounds with GalR3 antagonist; HEK293-CNG parental cells, cAMP membrane potential fluorescence; normalised: DMSO wells 0%, forskolin wells 100%; in the data active = activation above about 1.3%
Numbers without * were called inactive; · = no result shown. This is a sample that favours compounds with a hit; in the whole collection about 3.1% have one here.

SMILES	CHO parental Ca	OX1R antag-1	GalR3 antagonist	OX1R antag-2	GPR7 antagonist	GalR3 conf	HEK-CNG parental
Oc1ccc(Cl)cc1CNCc1cccc2ccccc12	-4.3	25.3	1.7	-20.6	·	·	·
COCCN(C(=O)COC(=O)CCS(=O)(=O)c1ccccc1)c1c(N)n(Cc2ccccc2)c(=O)[nH]c1=O	-3.2	17.8	14.1*	-6.5	·	-2.5	0.2
COc1ccc(S(=O)(=O)/N=C2\C=C(Nc3ccc(O)cc3)C(=O)c3ccccc32)cc1	-23.3	27.5	-8.8	0.4	-28.0	·	·
CC(C)c1csc(CN2CCC(CO)(Cc3cccc(F)c3)CC2)n1	-7.8	35.6	13.3*	-28.9	5.3	-2.0	0.1
CC(C)N(Cc1ccc(F)cc1)C(=O)c1cc2ccccc2oc1=O	-6.1	27.0	-9.8	-3.7	-1.9	·	·
COc1ccc2[nH]c3c(c2c1)CCN1C(=O)N([C@@H](C)C(=O)NCCc2ccc(OC)c(OC)c2)C(=O)[C@]31C	-15.9	12.5	26.0*	-32.6	1.2	-1.1	0.1
CCOc1ccc(C2C(C(=O)c3ccc(C)o3)=C(O)C(=O)N2c2nc(C)c(C(=O)OC)s2)cc1 (centres undefined)	-5.4	-11.3	13.2*	-29.0	-3.1	15.2*	0.1
COc1ccccc1CCNC(C)CCc1ccc(O)cc1 (centres undefined)	-13.5	14.1	-5.8	-12.4	-8.7	·	·
COCc1ccc(-c2ccc3c(c2)c(C#Cc2ccsc2)c(-c2cc(OC)cc(OC)c2)n3C)cc1	-14.0	-3.0	-4.8	-24.9	·	·	·
CCc1ccccc1NC(=O)CCNS(=O)(=O)c1ccc2c(c1)CCC(=O)N2	5.2	1.9	3.2	-13.9	-8.7	·	·
COc1ccc(CCNC(=O)c2cc(-c3ccncc3)nc3ccc(S(=O)(=O)N4CCOCC4)cc23)cc1OC	-6.6	5.7	1.9	-14.3	0.1	·	·
CC1(C)CC2(CCCN(CC(O)(c3ccccc3)c3ccccc3)C2)CCO1 (centres undefined)	-21.6	7.1	-8.3	-38.2	8.9	·	·
CCN(CC)c1ccc(/C=C(\C#N)C(N)=O)cc1	·	·	-4.7	·	-8.6	·	·
CCCc1ccccc1OCCNC(=O)c1cc(=O)n(C)c(=O)n1C	-11.9	4.7	15.9*	-24.6	-8.1	4.6	0.4
Clc1cccc(CNCCNCc2cccc(Cl)c2)c1	-1.3	7.0	22.1*	-4.7	-2.6	12.0	2.5*
CC(C)Nc1nc(Cl)nc(N(C#N)CN2C(=O)c3ccccc3C2=O)n1	-13.8	42.3	15.7*	4.7	-9.7	1.2	0.6
Cc1ccc(NC(=O)N(C2=NCC(C)S2)c2ccccc2)cc1 (centres undefined)	-16.0	4.7	-5.6	-8.4	-14.1	·	·
COC(=O)c1cc(OC)c(OC)cc1NC(=O)Nc1ccccc1F	-6.0	15.0	4.8	-8.6	-3.2	·	·
COc1ccc(C(=O)OC(C)CN2CCOCC2)cc1OC (centres undefined)	1.9	15.3	·	-1.3	-9.7	2.8	-0.1
COc1ccc(S(=O)(=O)N2CCOCC2)cc1NC(=O)COc1ccc(C(C)=O)cc1OC	·	·	5.9	·	·	·	·
CCOc1cccc2sc(=NC(=O)CCS(=O)(=O)c3ccc(F)cc3)n(C)c12	-44.1	13.1	-1.0	-11.1	·	·	·
Cc1cc(C)cc(NC(=O)c2ccc(CNc3c(N4CCCC4)c(=O)c3=O)cc2)c1	0.8	2.2	-6.1	-18.9	-7.7	·	·
O=C(Cc1ccc(Cl)cc1)Nc1ccncc1	27.3	10.8	-6.2	3.4	-1.6	·	·
O=C(O)c1ccc2c(c1)SC1=NS(=O)(=O)CCN12	10.2	6.8	3.2	10.2	3.9	·	·
Cc1cccnc1NC(=O)CSc1nnc(Cc2ccccc2)o1	-4.0	10.6	-7.6	-5.0	-10.2	·	·
SMILES	CHO parental Ca	OX1R antag-1	GalR3 antagonist	OX1R antag-2	GPR7 antagonist	GalR3 conf	HEK-CNG parental
O=C(Nc1ccc(Cl)c(S(=O)(=O)N2CCOCC2)c1)c1ccncc1	-7.0	2.6	42.7*	-15.0	·	7.1	-0.3
COc1ccc(CCc2nnc(CCC(=O)NCc3cnc4ccccn34)o2)cc1	-10.1	16.4	-5.2	-19.2	3.3	·	·
COc1c(C)cc(C(=O)C2CCCN(C(=O)c3csc(C)n3)C2)cc1C (centres undefined)	-12.3	31.7	5.0	-13.8	-19.2	·	·
CCCC(=O)Nc1nnc(-c2ccc3c(c2)OCCO3)o1	-22.1	-3.2	13.7*	-13.6	-15.0	8.1	0.4
O=C(CCOc1ccccc1)NNC(=O)c1ccccc1	-17.3	8.9	-7.1	-13.9	·	·	·
CN(C)/C=N/c1nc2nccc(-c3cccs3)n2n1	-8.4	30.9	12.6*	-15.5	-4.8	-1.1	0.1
Cc1ccccc1NC1=C/C(=N\S(=O)(=O)c2cccs2)c2ccccc2C1=O	-18.6	38.7	-7.9	-29.0	-6.7	·	·
O=C(COc1ccc(F)cc1Br)Nc1ccccc1N1CCCC1	·	·	-7.2	·	·	·	·
Cc1nnsc1C(=O)NC1CCCc2c1cnn2-c1ccccc1F (centres undefined)	5.9	14.7	2.8	-1.8	-4.7	·	·
COc1ccccc1Nc1ccc(NC(=O)c2cccc([N+](=O)[O-])c2C)cc1	-7.9	7.5	14.0*	-2.7	6.5	6.0	-1.5
COC(=O)CSc1nc(N)c(C#N)c(-c2ccc(O)cc2)c1C#N	0.8	18.3	44.9*	-1.0	-13.3	73.7*	0.5
CS(=O)(=O)N1CCN(c2ccc([N+](=O)[O-])cc2C(F)(F)F)CC1	-11.2	30.5	17.6*	-0.1	-11.4	13.6*	-0.1
CCN(CC)S(=O)(=O)c1ccc(Cl)c(NC(=O)COC(=O)c2cccn2C)c1	12.3	7.5	64.9*	2.2	0.1	-2.4	0.0
Cc1noc(C)c1COC(=O)c1cccc(S(=O)(=O)N2CCCCCC2)c1	49.3*	22.2	79.7*	13.4	-1.3	84.2*	-0.3
COc1ccc(CCNC(=O)COC(=O)/C=C/c2cccs2)cc1	-3.4	18.8	·	-6.5	-11.2	0.2	0.7
Cc1nc(SCc2nc3ccc(C(=O)c4ccccc4)cc3[nH]2)c2oc3ccccc3c2n1	-17.7	31.1	13.8*	26.8	·	21.9*	0.4
